Columns and labels:
Acetylcholinesterase = target: T1, Acetylcholinesterase (Rattus norvegicus, UniProt P37136); assay: Inhibition of AChE in rat cortex after 15 mins by modified Ellman method
T1 sequence (P37136 whole entry): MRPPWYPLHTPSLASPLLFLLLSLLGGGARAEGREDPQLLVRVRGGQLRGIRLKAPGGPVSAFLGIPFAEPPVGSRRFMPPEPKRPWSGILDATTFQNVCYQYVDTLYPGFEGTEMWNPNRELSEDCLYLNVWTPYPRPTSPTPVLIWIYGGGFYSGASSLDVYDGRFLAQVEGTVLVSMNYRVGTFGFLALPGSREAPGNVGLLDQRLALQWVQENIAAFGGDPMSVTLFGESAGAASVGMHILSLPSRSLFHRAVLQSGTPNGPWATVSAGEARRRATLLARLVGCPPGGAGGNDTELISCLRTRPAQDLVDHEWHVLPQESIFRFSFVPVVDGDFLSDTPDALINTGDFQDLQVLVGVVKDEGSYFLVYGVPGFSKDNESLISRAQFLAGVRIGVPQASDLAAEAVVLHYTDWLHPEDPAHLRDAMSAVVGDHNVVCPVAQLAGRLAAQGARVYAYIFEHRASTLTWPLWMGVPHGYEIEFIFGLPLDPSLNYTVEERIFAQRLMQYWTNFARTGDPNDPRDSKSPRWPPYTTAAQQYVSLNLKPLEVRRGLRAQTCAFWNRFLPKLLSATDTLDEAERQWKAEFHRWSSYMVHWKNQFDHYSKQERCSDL

Butyrylcholinesterase = Butyrylcholinesterase (Rattus norvegicus, UniProt Q9JKC1); assay: Inhibition of BChE in rat serum after 15 mins by modified Ellman method; format: cell-free
Chain of Butyrylcholinesterase (Q9JKC1 whole entry): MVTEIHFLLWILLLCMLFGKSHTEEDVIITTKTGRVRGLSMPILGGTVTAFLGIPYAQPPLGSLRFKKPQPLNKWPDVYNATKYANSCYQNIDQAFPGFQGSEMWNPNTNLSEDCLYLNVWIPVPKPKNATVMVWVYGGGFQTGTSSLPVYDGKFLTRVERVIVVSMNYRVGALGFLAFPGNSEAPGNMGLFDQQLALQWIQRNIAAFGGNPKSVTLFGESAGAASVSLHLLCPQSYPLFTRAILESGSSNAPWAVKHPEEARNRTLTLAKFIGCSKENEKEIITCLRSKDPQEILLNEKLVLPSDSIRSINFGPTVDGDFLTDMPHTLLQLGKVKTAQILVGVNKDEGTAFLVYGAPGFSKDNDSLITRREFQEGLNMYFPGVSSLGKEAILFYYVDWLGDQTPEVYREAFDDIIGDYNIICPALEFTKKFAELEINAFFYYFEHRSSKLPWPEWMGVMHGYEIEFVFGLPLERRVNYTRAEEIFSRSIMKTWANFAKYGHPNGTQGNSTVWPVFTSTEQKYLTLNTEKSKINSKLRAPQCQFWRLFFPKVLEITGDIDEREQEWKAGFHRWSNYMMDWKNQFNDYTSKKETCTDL

Mus musculus [1] = assay: Cognitive enhancing effect against scopolamine-induced acquisition memory deficit in mouse assessed as times of step-down at 2 mg/kg, intragastric gavage after 24 hrs by step-down passive avoidance test; format: functional
Outline: (§1)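 Step-down passive avoidance in mice, 10 per group. In training, each mouse was placed on the platform and its latency to step down onto the grid with all four paws was recorded. It was shocked immediately on stepping down, and the session lasted 3 min. Memory was scored as step-down errors (times) and escape latency (s), each given as mean ± deviation.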

Mus musculus [2] = assay: Cognitive enhancing effect against scopolamine-induced acquisition memory deficit in mouse assessed as escape latency at 2 mg/kg, intragastric gavage after 24 hrs by step-down passive avoidance test; format: functional; outline: as §1
Mus musculus [3] = assay: Cognitive enhancing effect against scopolamine-induced acquisition memory deficit in mouse assessed as escape latency at 10 mg/kg, intragastric gavage after 24 hrs by step-down passive avoidance test; format: functional; outline: as §1
Mus musculus [4] = assay: Cognitive enhancing effect against scopolamine-induced acquisition memory deficit in mouse assessed as escape latency at 5 mg/kg, intragastric gavage after 24 hrs by step-down passive avoidance test; format: functional; outline: as §1
Mus musculus [5] = assay: Cognitive enhancing effect against scopolamine-induced acquisition memory deficit in mouse assessed as times of step-down at 10 mg/kg, intragastric gavage after 24 hrs by step-down passive avoidance test; format: functional; outline: as §1
Mus musculus [6] = assay: Cognitive enhancing effect against scopolamine-induced acquisition memory deficit in mouse assessed as times of step-down at 5 mg/kg, intragastric gavage after 24 hrs by step-down passive avoidance test; format: functional; outline: as §1

Row | Structure (SMILES) | IC50 (Acetylcholinesterase) | IC50 (Butyrylcholinesterase) | further results
1 | COc1cc2c(cc1OC)C(=O)/C(=C/c1ccc(CN3CCCC3)cc1)O2 | 0.16 µM | 36.4 µM | 
2 | COc1cc2c(cc1OC)C(=O)/C(=C/c1cccc(CN(C)C)c1)C2 | 2.14 µM | 89.3 µM | 
3 | COc1cc2c(cc1OC)C(=O)/C(=C/c1ccc(CN(C)C)cc1)C2 | 0.42 µM | 315 µM | 
4 | CCN(C)Cc1cccc(/C=C2\Cc3cc(OC)c(OC)cc3C2=O)c1 | 0.49 µM | 36.8 µM | 
5 | CCN(C)Cc1ccc(/C=C2\Cc3cc(OC)c(OC)cc3C2=O)cc1 | 0.27 µM | 20.1 µM | 
6 | CCN(C)Cc1cccc(/C=C2\Oc3cc(OC)c(OC)cc3C2=O)c1 | 0.7 µM | 23.6 µM | 
7 | CCN(CC)Cc1ccc(/C=C2\Oc3cc(OC)c(OC)cc3C2=O)cc1 | 0.14 µM | 47.9 µM | 
8 | CCN(CC)Cc1ccc(/C=C2\Cc3cc(OC)c(OC)cc3C2=O)cc1 | 0.035 µM | 82 µM | Activity (Mus musculus [1]): 2.67; Activity (Mus musculus [2]): 47 s; Activity (Mus musculus [3]): 60 s; Activity (Mus musculus [4]): 55 s; Activity (Mus musculus [5]): 1.6; Activity (Mus musculus [6]): 2
9 | COc1cc2c(cc1OC)C(=O)/C(=C/c1cccc(CN3CCCC3)c1)C2 | 0.24 µM | 41.6 µM | 
10 | COc1cc2c(cc1OC)C(=O)/C(=C/c1ccc(CN3CCCC3)cc1)C2 | 0.045 µM | 26.6 µM | 
11 | COc1cc2c(cc1OC)C(=O)C(Cc1cccc(CN3CCCCC3)c1)C2 (stereo not drawn) | 0.66 µM | 70.4 µM | 
12 | CCN(C)Cc1cccc(CC2Oc3cc(OC)c(OC)cc3C2=O)c1 (stereo not drawn) | 1.54 µM | 25.9 µM | 
13 | CCN(CC)Cc1cccc(CC2Cc3cc(OC)c(OC)cc3C2=O)c1 (stereo not drawn) | 1.48 µM | 32 µM | 
14 | CCN(CC)Cc1ccc(CC2Cc3cc(OC)c(OC)cc3C2=O)cc1 (stereo not drawn) | 0.29 µM | 11.7 µM | 
15 | COc1cc2c(cc1OC)C(=O)C(Cc1cccc(CN3CCCCC3)c1)O2 (stereo not drawn) | 0.24 µM | 98.1 µM | 
16 | CCN(CC)Cc1cccc(CC2Oc3cc(OC)c(OC)cc3C2=O)c1 (stereo not drawn) | 1.07 µM | 38.2 µM | 
17 | CCN(CC)Cc1ccc(CC2Oc3cc(OC)c(OC)cc3C2=O)cc1 (stereo not drawn) | 0.44 µM | 16.4 µM | 

Row | Structure (SMILES) | IC50 (Acetylcholinesterase) | IC50 (Butyrylcholinesterase) | further results
18 | COc1cc2c(cc1OC)C(=O)C(Cc1cccc(CN3CCCC3)c1)C2 (stereo not drawn) | 2.58 µM | 42.2 µM | 
19 | COc1cc2c(cc1OC)C(=O)C(Cc1ccc(CN3CCCC3)cc1)C2 (stereo not drawn) | 0.15 µM | 33.2 µM | 
20 | CCN(C)Cc1ccc(CC2Cc3cc(OC)c(OC)cc3C2=O)cc1 (stereo not drawn) | 0.38 µM | 34.5 µM | 
21 | COc1cc2c(cc1OC)C(=O)C(Cc1cccc(CN(C)C)c1)C2 (stereo not drawn) | 3.74 µM | 25.2 µM | 
22 | COc1cc2c(cc1OC)C(=O)C(Cc1ccc(CN(C)C)cc1)C2 (stereo not drawn) |  | 40.7 µM | 
23 | COc1cc2c(cc1OC)C(=O)/C(=C/c1cccc(CN3CCCCC3)c1)C2 | 0.16 µM | 55.2 µM | 
24 | COc1cc2c(cc1OC)C(=O)/C(=C/c1cccc(CN3CCCCC3)c1)O2 | 0.082 µM | 45 µM | 
25 | CCN(CC)Cc1cccc(/C=C2\Oc3cc(OC)c(OC)cc3C2=O)c1 | 1.18 µM | 65.1 µM | 
26 | COc1cc2c(cc1OC)C(=O)/C(=C/c1ccc(CN3CCCCC3)cc1)C2 | 0.1 µM | 84.6 µM | 
27 | COc1cc2c(cc1OC)C(=O)C(Cc1ccc(CN3CCCC3)cc1)O2 (stereo not drawn) | 0.62 µM | 49.8 µM | 
28 | COc1cc2c(cc1OC)C(=O)C(Cc1cccc(CN3CCCC3)c1)O2 (stereo not drawn) | 7.02 µM | 57.6 µM | 
29 | COc1cc2c(cc1OC)C(=O)C(Cc1ccc(CN3CCCCC3)cc1)C2 (stereo not drawn) | 0.12 µM | 48.3 µM | 
30 | CCN(C)Cc1cccc(CC2Cc3cc(OC)c(OC)cc3C2=O)c1 (stereo not drawn) | 0.69 µM | 18.5 µM | 
31 | CCN(CC)Cc1cccc(/C=C2\Cc3cc(OC)c(OC)cc3C2=O)c1 | 0.44 µM | 71 µM | 
32 | COc1cc2c(cc1OC)C(=O)/C(=C/c1cccc(CN3CCCC3)c1)O2 | 0.29 µM | 72 µM | 
33 | COc1cc2c(cc1OC)C(=O)C(CC1CCN(Cc3ccccc3)CC1)C2 (stereo not drawn) [DONEPEZIL] |  |  | Activity (Mus musculus [1]): 1.9; Activity (Mus musculus [2]): 75 s
34 | CCN(C)C(=O)Oc1cccc([C@H](C)N(C)C)c1 [RIVASTIGMINE] |  |  | Activity (Mus musculus [1]): 2; Activity (Mus musculus [2]): 73 s

— ChEMBL document CHEMBL1152849, “Design, synthesis and AChE inhibitory activity of indanone and aurone derivatives” (Eur J Med Chem, 2009)
